Measured values taken from ChEMBL document CHEMBL3769384, “Discovery of Tetrahydropyrazolopyridine as Sphingosine 1-Phosphate Receptor 3 (S1P3)-Sparing S1P1 Agonists Active at Low Oral Doses” (J Med Chem, 2016).
The source made the active and inactive calls. The calls are words filed in the database; no cut-off is given here.

Assays:
[1] = Lipophilicity, log D of the compound at pH 7.4 by chromatography; format: physicochemical; conditions: buffer
[2] = molecular target: Sphingosine 1-phosphate receptor 3 (Homo sapiens, UniProt Q99500); experiment: Agonist activity at human S1P3 receptor expressed in RBL cells by [35S]GTP-gammaS accumulation assay; format: cell-based
In short: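 Sucrose-gradient-purified RBL S1P3 membranes (0.44 µg/well) precoupled 30 min on ice to WGA SPA beads with 2 µg/well saponin in HEPES/MgCl2/NaCl buffer pH 7.4. 5 µM GDP final and 0.3 nM [35S]GTPγS final added, then dispensed onto compound in DMSO. Read by scintillation proximity after 3 h at room temperature.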

[3] = molecular target: T1, Sphingosine 1-phosphate receptor 1 (Homo sapiens, UniProt P21453); experiment: Agonist activity at human S1P1 receptor expressed in RH7777 cells by [35S]GTP-gammaS accumulation assay; format: cell-based
In short: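 RH7777 S1P1 membranes (1.5 µg/well) precoupled 30 min on ice to WGA SPA beads in 20 mM HEPES, 10 mM MgCl2, 100 mM NaCl, pH 7.4, with 10 µM GDP and 90 µg/mL saponin (final). 0.5 nM [35S]GTPγS final added to compound; plates read immediately by scintillation proximity.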

[4] = molecular target: T1, Sphingosine 1-phosphate receptor 1; experiment: Agonist activity at human S1P1 receptor expressed in CHO-K1 EDG1 cells by beta-arrestin recruitment assay; format: cell-based
In short: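 CHO-K1 cells stably expressing beta-arrestin 2 and S1P1 fused to complementing beta-galactosidase fragments; grown to 80% confluency, harvested enzyme-free, resuspended in HEPES/BSA assay buffer pH 7.4. Cells at 1x10^4/well added to compound in DMSO, 90 min at 37°C/5% CO2, then 15 min at room temperature; chemiluminescent detection mix 60 min at room temperature, luminescence read.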

Rattus norvegicus [5] = experiment: Lymphopenia activity in Lewis rat at 1 mg/kg, po measured after 2 to 4 hrs; format: functional, organism-based
Rattus norvegicus [6] = experiment: Lymphopenia activity in Lewis rat at 1 mg/kg, po measured after 24 hrs; format: functional, organism-based
Rattus norvegicus [7] = experiment: Lymphopenia activity in Lewis rat at 1 mg/kg, po measured at 8 hrs; format: functional, organism-based
[8] = molecular target: Sphingosine 1-phosphate receptor 5 (Homo sapiens, UniProt Q9H228); experiment: Agonist activity at human S1P5 receptor expressed in CHO-K1 cells by aequorin calcium accumulation assay; format: functional, cell-based
In short: (§1)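 CHO-K1 aequorin lines revived in DMEM F12 with 10% charcoal-stripped FBS, recovered 30 min at 37°C, then loaded 18-24 h at room temperature in the dark with 5 µM coelenterazine at 2.5x10^6 cells/mL. Cells were added at 1x10^5/well to compound, and flash luminescence was recorded immediately.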

[9] = molecular target: T2, Sphingosine 1-phosphate receptor 4 (Homo sapiens) (UniProt O95977); experiment: Agonist activity at human S1P4 receptor expressed in CHO-K1 cells by aequorin calcium accumulation assay; format: functional, cell-based; in short: as §1
T2 sequence (whole entry): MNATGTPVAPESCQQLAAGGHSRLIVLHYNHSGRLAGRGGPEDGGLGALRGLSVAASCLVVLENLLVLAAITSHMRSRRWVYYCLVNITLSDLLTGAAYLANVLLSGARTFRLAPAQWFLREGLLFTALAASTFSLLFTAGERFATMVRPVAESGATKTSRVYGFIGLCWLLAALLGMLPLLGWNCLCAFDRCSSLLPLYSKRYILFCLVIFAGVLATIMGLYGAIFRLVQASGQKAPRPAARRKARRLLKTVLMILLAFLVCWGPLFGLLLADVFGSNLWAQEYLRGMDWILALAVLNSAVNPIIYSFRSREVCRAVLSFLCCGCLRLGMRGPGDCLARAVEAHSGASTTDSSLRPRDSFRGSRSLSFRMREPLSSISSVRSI

[10] = molecular target: T1, Sphingosine 1-phosphate receptor 1; experiment: Agonist activity at human S1P1 receptor by receptor internalisation assay
[11] = molecular target: Sphingosine 1-phosphate receptor 2 (Homo sapiens, UniProt O95136); experiment: Agonist activity at human S1P2 receptor expressed in Saccharomyces cerevisiae after 24 hrs by reporter gene assay
In short: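 S. cerevisiae with integrated S1P2 under the GPD promoter, seeded at 0.02 OD600 in histidine-free minimal medium with 5 mM 3-aminotriazole and 100 µM fluorescein-di-(β-D-glucopyranoside). Agonist-driven growth was read as fluorescein fluorescence (ex 485/em 535 nm) after 24 h at 30°C.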

Rattus norvegicus [12] = experiment: Lymphopenia activity in Lewis rat at 0.3 mg/kg, po measured after 24 hrs; format: functional, organism-based
In short: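 Male Lewis rats (300-350 g) bled by venepuncture the day before dosing. Compound given orally at 0.1-3 mg/kg, or vehicle (1% methylcellulose, 4 mL/kg). Blood taken 0.25-54 h post-dose and lymphocytes counted on an automatic haematology analyser.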

T1 sequence (P21453 whole entry): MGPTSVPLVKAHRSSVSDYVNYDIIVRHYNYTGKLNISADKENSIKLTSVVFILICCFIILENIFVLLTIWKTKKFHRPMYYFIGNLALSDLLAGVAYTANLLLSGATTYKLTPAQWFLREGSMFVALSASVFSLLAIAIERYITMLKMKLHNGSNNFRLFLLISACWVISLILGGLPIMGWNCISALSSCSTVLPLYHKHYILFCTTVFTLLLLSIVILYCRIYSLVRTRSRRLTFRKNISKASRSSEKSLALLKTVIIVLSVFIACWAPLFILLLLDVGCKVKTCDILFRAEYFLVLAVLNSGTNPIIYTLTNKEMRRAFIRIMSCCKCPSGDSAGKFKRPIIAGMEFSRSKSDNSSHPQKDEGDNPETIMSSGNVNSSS
Chain of Sphingosine 1-phosphate receptor 3 (Q99500 whole entry): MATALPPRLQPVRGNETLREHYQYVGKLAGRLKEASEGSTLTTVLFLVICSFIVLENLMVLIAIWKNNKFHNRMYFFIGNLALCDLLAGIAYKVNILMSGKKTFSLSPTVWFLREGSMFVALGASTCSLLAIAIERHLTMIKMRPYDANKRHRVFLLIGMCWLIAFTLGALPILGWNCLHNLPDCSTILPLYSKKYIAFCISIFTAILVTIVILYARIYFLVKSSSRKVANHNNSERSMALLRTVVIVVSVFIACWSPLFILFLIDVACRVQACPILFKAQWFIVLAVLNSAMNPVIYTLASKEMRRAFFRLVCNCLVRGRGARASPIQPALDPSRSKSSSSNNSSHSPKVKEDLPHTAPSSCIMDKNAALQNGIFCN
Chain of Sphingosine 1-phosphate receptor 5 (Q9H228 whole entry): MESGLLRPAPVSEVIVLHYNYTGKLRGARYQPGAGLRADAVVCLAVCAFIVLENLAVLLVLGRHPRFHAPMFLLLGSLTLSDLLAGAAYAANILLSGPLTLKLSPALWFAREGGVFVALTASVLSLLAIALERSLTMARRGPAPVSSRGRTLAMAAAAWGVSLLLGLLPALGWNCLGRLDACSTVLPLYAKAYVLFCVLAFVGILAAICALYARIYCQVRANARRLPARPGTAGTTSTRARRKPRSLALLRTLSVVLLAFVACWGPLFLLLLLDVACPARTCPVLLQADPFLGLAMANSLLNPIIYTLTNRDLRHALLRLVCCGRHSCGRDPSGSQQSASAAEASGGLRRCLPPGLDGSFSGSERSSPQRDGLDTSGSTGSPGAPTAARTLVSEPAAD
Chain of Sphingosine 1-phosphate receptor 2 (O95136 whole entry): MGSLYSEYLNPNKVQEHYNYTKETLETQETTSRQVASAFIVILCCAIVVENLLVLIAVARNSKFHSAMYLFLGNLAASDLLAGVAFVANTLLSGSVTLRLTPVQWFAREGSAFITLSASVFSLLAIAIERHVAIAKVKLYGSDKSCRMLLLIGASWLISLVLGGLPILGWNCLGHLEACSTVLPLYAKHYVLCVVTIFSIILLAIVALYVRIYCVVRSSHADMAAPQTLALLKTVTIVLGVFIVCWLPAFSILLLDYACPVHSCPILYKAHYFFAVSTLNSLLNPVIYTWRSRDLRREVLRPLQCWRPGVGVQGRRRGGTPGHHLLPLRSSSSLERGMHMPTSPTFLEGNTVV

## CC(C)Oc1ccc(-c2nnc(-c3ccno3)s2)cc1Cl
[1]
  chromatographic logD: 6.93
[2]
  EC50: > 31600 nM
[3]
  EC50: 1000 nM

## Cc1[nH]ncc1-c1nnc(-c2ccc(OC(C)C)c(Cl)c2)s1
[1]
  chromatographic logD: 5.45
[2]
  EC50: > 31600 nM
[3]
  EC50: 126 nM

## Cc1c(-c2noc(-c3ccc(OC(C)C)c(C#N)c3)n2)ccc2c1CCN(CCC(=O)O)C2
[1]
  chromatographic logD: 3.41
[2]
  EC50: > 39800 nM
[4]
  EC50: 5.01 nM
[3]
  EC50: 31.6 nM

## CC(C)Oc1ccc(-c2nnc(-n3cc4c(n3)CCN(CCC(=O)O)C4)s2)cc1Cl
[1]
  chromatographic logD: 3.26
Rattus norvegicus [5]
  Activity: Active
[2]
  EC50: > 31600 nM
[4]
  EC50: 3.98 nM
Rattus norvegicus [6]
  Activity: inactive
[3]
  EC50: 12.6 nM

## CC(C)Oc1ccc(-c2nnc(-n3cc4c(n3)CCNC4)s2)cc1Cl
[1]
  chromatographic logD: 4.44
[2]
  EC50: > 31600 nM
[4]
  EC50: 631 nM
[3]
  EC50: 631 nM

## Cc1nc(C)c(-c2nnc(-c3ccc(OC(C)C)c(Cl)c3)s2)s1
[1]
  chromatographic logD: 7.76
[2]
  EC50: > 31600 nM
[3]
  EC50: 251 nM

## Cc1c2c(nn1-c1nnc(-c3ccc(OC(C)C)c(C#N)c3)s1)CCNC2
[1]
  chromatographic logD: 3.73
[2]
  EC50: > 31600 nM
[4]
  EC50: 63.1 nM
[3]
  EC50: 100 nM

## CC(C)Oc1ccc(-c2nnc(-c3cn[nH]c3)s2)cc1Cl
[1]
  chromatographic logD: 5
[2]
  EC50: > 31600 nM
[3]
  EC50: 631 nM

## CC(C)Oc1ccc(-c2nnc(N3CCNCC3)s2)cc1Cl
[3]
  EC50: 6310 nM

## CC(C)Oc1ccc(-c2nnc(Nc3ccc(CC(=O)O)cc3)s2)cc1Cl
[3]
  EC50: 1260 nM

## CC(C)Oc1ccc(-c2nnc(-n3cc4c(n3)CCN(CCCC(=O)O)C4)s2)cc1Cl
[1]
  chromatographic logD: 3.56
[2]
  EC50: > 31600 nM
[4]
  EC50: 5.01 nM
[3]
  EC50: 12.6 nM

## CC(C)Oc1ccc(-c2nnc(-c3ccnn3C)s2)cc1Cl
[1]
  chromatographic logD: 7.04
[2]
  EC50: > 31600 nM
[3]
  EC50: 251 nM

## CC(C)Oc1ccc(-c2nnc(-c3cnn(CC(=O)O)c3)s2)cc1Cl
[1]
  chromatographic logD: 2.82
[2]
  EC50: > 31600 nM
[3]
  EC50: 25100 nM

## CC(C)Oc1ccc(-c2nnc(-n3cncn3)s2)cc1Cl
[1]
  chromatographic logD: 6.18
[2]
  EC50: > 31600 nM
[3]
  EC50: 501 nM

## Cc1c(-c2nnc(-c3ccc(OC(C)C)c(Cl)c3)s2)cnn1CCC(=O)O
[1]
  chromatographic logD: 3.16
[2]
  EC50: > 31600 nM
[3]
  EC50: 2510 nM

## Cc1c2c(nn1-c1nnc(-c3ccc(OC(C)C)c(C#N)c3)s1)CCN(CCC(=O)O)C2
[1]
  chromatographic logD: 2.76
Rattus norvegicus [5]
  Activity: Active
[2]
  EC50: > 31600 nM
[4]
  EC50: 3.16 nM
Rattus norvegicus [7]
  Activity: Active
[3]
  EC50: 15.8 nM

## CC(C)Oc1ccc(-c2nnc(-n3ncc4c3CCN(CCC(=O)O)C4)s2)cc1Cl
[1]
  chromatographic logD: 3.54
Rattus norvegicus [5]
  Activity: inactive
[2]
  EC50: 20000 nM
[4]
  EC50: 50.1 nM
[3]
  EC50: 126 nM

## Cc1c2c(nn1-c1nnc(-c3ccc(OC(C)C)c(Cl)c3)s1)CCN(CCC(=O)O)C2
[8]
  Emax: 63%
Rattus norvegicus [5]
  Activity: Active
[4]
  Emax: 83%
[9]
  Emax: 7%
Rattus norvegicus [6]
  Activity: Active
[10]
  Emax: 109%
[11]
  Emax: 0%
Rattus norvegicus [12]
  Activity: Active

## CCCCCCCCc1ccc(CCC(N)(CO)CO)cc1
Rattus norvegicus [5]
  Activity: Active

## Cc1nn(-c2nnc(-c3ccc(OC(C)C)c(Cl)c3)s2)c(C)c1CC(=O)O
[1]
  chromatographic logD: 3.62
[2]
  EC50: > 31600 nM
[4]
  EC50: 1580 nM
[3]
  EC50: 1000 nM

## CC(C)Oc1ccc(-c2nnc(-c3cnn(CCN4CCOCC4)c3)s2)cc1Cl
[1]
  chromatographic logD: 5.59
[2]
  EC50: > 31600 nM
[3]
  EC50: 10000 nM

## Cc1c2c(nn1-c1nnc(-c3ccc(OC(C)C)c(C#N)c3)s1)CCN(CC(=O)O)C2
[1]
  chromatographic logD: 2.88
[2]
  EC50: > 31600 nM
[4]
  EC50: 100 nM

## CC(C)Oc1ccc(-c2nnc(-c3ccccc3)s2)cc1Cl
[1]
  chromatographic logD: 8.65
[2]
  EC50: 20000 nM
[3]
  EC50: 251 nM

## CC(C)Oc1ccc(-c2nnc(NC3CCN(CC(=O)O)CC3)s2)cc1Cl
[3]
  EC50: 2510 nM

## CC(C)Oc1ccc(-c2nnc(NCCNCCC(=O)O)s2)cc1Cl
[3]
  EC50: > 31600 nM

## CC(C)Oc1ccc(-c2nnc(-c3cncn3C)s2)cc1Cl
[1]
  chromatographic logD: 5.7
[2]
  EC50: > 31600 nM
[3]
  EC50: 63.1 nM

## CC(C)Oc1ccc(-c2nnc(NC3=CCNCC3)s2)cc1Cl
[3]
  EC50: 1580 nM

## CC(C)Oc1ccc(-c2nnc(-n3cc4c(n3)CCNC4)s2)cc1C#N
[1]
  chromatographic logD: 3.37
[2]
  EC50: > 31600 nM
[4]
  EC50: 126 nM
[3]
  EC50: 501 nM

## CC(C)Oc1ccc(-c2nnc(N3CCOc4c(CCC(=O)O)cccc43)s2)cc1Cl
[3]
  EC50: 251 nM

## Cc1c2c(nn1-c1nnc(-c3ccc(OC(C)C)c(Cl)c3)s1)CCNC2
[1]
  chromatographic logD: 5.32
[2]
  EC50: > 31600 nM
[4]
  EC50: 158 nM
[3]
  EC50: 126 nM

## CC(C)Oc1ccc(-c2nnc(NCCN)s2)cc1Cl
[3]
  EC50: > 31600 nM

## Cc1c2c(nn1-c1nnc(-c3ccc(OC(C)C)c(C#N)c3)s1)CNCC2
[1]
  chromatographic logD: 4.23
[2]
  EC50: > 31600 nM
[4]
  EC50: 158 nM

## CC(C)Oc1ccc(-c2nnc(-n3cc4c(n3)CCN(CCCC(=O)O)C4)s2)cc1C#N
[1]
  chromatographic logD: 2.87
[2]
  EC50: > 31600 nM
[4]
  EC50: 6.31 nM

## CC(C)Oc1ccc(-c2nnc(-n3cc4c(n3)CCN(CCC(=O)O)C4)s2)cc1C#N
[1]
  chromatographic logD: 2.58
Rattus norvegicus [5]
  Activity: Active
[2]
  EC50: > 31600 nM
[4]
  EC50: 5.01 nM
Rattus norvegicus [7]
  Activity: Active
[3]
  EC50: 50.1 nM

## CC(C)Oc1ccc(-c2nnc(N3CCC(N4CCCC(C(=O)O)C4)CC3)s2)cc1Cl (centres undefined)
[3]
  EC50: 3980 nM

## Cc1nn(-c2nnc(-c3ccc(OC(C)C)c(Cl)c3)s2)c(C)c1CCC(=O)O
[1]
  chromatographic logD: 4.3
[2]
  EC50: > 31600 nM
[4]
  EC50: 20 nM
[3]
  EC50: 39.8 nM

## CC(C)Oc1ccc(-c2nnc(-n3ncc4c3CCNC4)s2)cc1Cl
[1]
  chromatographic logD: 4.87
[2]
  EC50: > 31600 nM
[4]
  EC50: 794 nM
[3]
  EC50: 398 nM

## CC(C)Oc1ccc(-c2nnc(N3CCc4cc(CCC(=O)O)ccc43)s2)cc1Cl
[3]
  EC50: 100 nM
